Laboratory results: ChEMBL document CHEMBL2429786, “New serotonin 5-HT1A receptor agonists endowed with antinociceptive activity in vivo” (J Med Chem, 2013)
The source made the active and inactive calls. The calls are words filed in the database; no cut-off is given here.

Tests used:
[1] = target: T1, 5-hydroxytryptamine receptor 1A (Rattus norvegicus, UniProt P19327); test: Displacement of [3H]-8-OH-DPAT from 5-HT1A receptor in Sprague-Dawley rat cerebral cortex after 15 mins; type: tissue-based
T1 sequence (P19327 whole entry): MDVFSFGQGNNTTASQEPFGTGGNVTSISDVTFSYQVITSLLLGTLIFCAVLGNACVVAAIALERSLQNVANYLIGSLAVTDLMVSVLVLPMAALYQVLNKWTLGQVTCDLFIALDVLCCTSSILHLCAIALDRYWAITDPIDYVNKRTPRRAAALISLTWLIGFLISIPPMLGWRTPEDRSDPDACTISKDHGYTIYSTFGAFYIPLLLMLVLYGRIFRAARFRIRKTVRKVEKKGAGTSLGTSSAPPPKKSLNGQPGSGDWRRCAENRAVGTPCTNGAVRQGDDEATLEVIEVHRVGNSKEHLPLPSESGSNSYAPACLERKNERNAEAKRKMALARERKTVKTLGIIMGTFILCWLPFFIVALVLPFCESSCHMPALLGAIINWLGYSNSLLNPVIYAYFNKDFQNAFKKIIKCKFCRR

[2] = target: 5-hydroxytryptamine receptor 7 (Rattus norvegicus, UniProt P32305); test: Displacement of [3H]-5-CT from 5-HT7 receptor in Sprague-Dawley rat hypothalamus after 120 mins
Sequence of 5-hydroxytryptamine receptor 7 (P32305 whole entry): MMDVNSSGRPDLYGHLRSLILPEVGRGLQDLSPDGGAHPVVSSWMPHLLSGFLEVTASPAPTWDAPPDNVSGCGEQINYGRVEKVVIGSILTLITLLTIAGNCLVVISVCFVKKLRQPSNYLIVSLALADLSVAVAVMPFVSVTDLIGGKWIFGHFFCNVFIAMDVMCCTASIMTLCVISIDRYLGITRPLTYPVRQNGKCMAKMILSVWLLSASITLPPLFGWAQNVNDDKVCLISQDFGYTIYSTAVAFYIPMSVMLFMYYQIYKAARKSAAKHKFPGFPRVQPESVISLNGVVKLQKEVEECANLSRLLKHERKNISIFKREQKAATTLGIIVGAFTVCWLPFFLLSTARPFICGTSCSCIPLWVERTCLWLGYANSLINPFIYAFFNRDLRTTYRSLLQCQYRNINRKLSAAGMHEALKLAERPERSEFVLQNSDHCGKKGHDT

[3] = target: T2, 5-hydroxytryptamine receptor 3A (Rattus norvegicus, UniProt P35563); test: Displacement of [3H]LY 278584 from 5-HT3 receptor in Sprague-Dawley rat cerebral cortex after 30 mins; type: tissue-based
T2 sequence (P35563 whole entry): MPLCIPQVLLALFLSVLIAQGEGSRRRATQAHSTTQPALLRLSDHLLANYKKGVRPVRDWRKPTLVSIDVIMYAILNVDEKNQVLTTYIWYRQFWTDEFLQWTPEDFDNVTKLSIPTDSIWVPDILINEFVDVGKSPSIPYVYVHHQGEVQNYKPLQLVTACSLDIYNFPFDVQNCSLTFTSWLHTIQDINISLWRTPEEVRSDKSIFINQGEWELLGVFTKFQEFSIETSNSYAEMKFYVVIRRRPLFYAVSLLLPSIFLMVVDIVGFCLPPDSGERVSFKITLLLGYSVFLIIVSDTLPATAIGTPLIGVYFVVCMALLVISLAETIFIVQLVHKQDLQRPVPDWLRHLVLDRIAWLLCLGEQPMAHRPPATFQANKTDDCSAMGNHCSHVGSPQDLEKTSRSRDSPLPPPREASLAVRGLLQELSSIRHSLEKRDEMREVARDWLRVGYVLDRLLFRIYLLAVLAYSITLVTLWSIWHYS

[4] = target: 5-hydroxytryptamine receptor 2A (Rattus norvegicus, UniProt P14842); test: Displacement of [3H]ketanserin from 5-HT2A receptor in Sprague-Dawley rat frontal cortex after 15 mins; type: tissue-based
Sequence of 5-hydroxytryptamine receptor 2A (P14842 whole entry): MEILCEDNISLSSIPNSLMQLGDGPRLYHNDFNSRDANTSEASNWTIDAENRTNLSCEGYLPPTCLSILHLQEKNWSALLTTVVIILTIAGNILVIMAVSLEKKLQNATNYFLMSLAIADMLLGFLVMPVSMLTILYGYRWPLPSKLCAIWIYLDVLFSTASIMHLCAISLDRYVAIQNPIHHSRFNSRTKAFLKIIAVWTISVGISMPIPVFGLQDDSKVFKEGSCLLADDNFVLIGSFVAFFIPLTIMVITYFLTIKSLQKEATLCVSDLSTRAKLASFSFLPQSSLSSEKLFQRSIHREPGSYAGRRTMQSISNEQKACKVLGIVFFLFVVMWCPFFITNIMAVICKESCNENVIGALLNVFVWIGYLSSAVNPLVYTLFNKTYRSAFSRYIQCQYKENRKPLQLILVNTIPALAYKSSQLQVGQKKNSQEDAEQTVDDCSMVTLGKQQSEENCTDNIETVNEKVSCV

[5] = target: 5-hydroxytryptamine receptor 4 (Rattus norvegicus, UniProt Q62758); test: Displacement of [3H]GR113808 from 5-HT4 receptor in Sprague-Dawley rat striatum after 30 mins
Sequence of 5-hydroxytryptamine receptor 4 (Q62758 whole entry): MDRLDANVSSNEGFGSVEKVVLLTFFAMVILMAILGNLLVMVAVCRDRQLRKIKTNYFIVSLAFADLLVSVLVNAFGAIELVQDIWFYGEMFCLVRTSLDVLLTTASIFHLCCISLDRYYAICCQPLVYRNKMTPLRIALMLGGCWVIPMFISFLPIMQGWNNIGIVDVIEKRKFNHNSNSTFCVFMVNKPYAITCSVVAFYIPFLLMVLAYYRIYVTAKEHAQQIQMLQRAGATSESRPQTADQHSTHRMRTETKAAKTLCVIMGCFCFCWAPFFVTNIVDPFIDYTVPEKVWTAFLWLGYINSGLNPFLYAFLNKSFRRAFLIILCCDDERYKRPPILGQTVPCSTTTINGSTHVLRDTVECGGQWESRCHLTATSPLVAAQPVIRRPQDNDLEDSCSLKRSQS

Mus musculus [6] = test: Antinociceptive activity in CD-1 mouse assessed as reduction of formalin-induced paw licking activity at 3 mg/kg, ip administered 15 mins prior to formalin-challenge measured after 15 to 30 mins; type: functional, organism-based; parameters: dose 3 mg/kg
Mus musculus [7] = organism: Mus musculus; test: Hypothermic activity in Swiss mouse assessed as change in rectal temperature after 60 mins; type: functional; details: 1 h, read-out: MED
[8] = Half life in human liver microsomes at 1 to 5 uM by HPLC-MS analysis; type: ADME, Microsome
Summary of the method: (§1)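 Incubation mixtures pre-equilibrated at 37 °C with NADPH and MgCl2, then rat or human liver microsomes added to start the reaction. Aliquots were withdrawn and quenched at several time points, and percent parent remaining was measured by HPLC-MS and plotted against time. t1/2 was taken from the slope of peak area over time and used to calculate CLint.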

[9] = Intrinsic clearance in human liver microsomes at 1 to 5 uM by HPLC-MS analysis; type: ADME, Microsome; details: read-out: CLH; summary of the method: as §1
[10] = Half life in Sprague-Dawley rat liver microsomes at 1 to 5 uM by HPLC-MS analysis; type: ADME, Microsome; summary of the method: as §1
CYP2D6 = CYP2D6 (Homo sapiens, UniProt P10635); test: Inhibition of human recombinant microsomal CYP2D6 using {3-[2-(N,N-diethyl-N-methylamino)ethyl]-7-methoxy-4-methylcoumarin} as substrate assessed as remaining activity at 10 uM after 30 mins by spectrofluorimetric analysis relative to control; type: ADME; details: read-out: Activity
Sequence of CYP2D6 (P10635 whole entry): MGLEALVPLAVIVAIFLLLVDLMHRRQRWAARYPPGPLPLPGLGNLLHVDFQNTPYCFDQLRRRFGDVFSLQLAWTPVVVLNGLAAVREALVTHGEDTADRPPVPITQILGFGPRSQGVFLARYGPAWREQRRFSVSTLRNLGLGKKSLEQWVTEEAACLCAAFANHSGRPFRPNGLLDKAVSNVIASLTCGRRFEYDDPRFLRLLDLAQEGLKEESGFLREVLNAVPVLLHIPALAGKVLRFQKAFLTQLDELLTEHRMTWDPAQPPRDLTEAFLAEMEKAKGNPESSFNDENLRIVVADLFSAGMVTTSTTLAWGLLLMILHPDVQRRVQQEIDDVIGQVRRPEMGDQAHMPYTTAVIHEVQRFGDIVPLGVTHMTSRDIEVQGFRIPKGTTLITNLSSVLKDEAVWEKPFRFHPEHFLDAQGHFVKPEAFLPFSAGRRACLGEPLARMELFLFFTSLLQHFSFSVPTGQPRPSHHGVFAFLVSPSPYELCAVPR

[11] = target: T3, 5-hydroxytryptamine receptor 1A (Homo sapiens, UniProt P08908); test: Agonist activity at human 5-HT1A receptor expressed in human HeLa cells assessed as inhibition of forskolin-stimulated cAMP formation after 10 mins by RIA; type: functional, cell-based
T3 sequence (P08908 whole entry): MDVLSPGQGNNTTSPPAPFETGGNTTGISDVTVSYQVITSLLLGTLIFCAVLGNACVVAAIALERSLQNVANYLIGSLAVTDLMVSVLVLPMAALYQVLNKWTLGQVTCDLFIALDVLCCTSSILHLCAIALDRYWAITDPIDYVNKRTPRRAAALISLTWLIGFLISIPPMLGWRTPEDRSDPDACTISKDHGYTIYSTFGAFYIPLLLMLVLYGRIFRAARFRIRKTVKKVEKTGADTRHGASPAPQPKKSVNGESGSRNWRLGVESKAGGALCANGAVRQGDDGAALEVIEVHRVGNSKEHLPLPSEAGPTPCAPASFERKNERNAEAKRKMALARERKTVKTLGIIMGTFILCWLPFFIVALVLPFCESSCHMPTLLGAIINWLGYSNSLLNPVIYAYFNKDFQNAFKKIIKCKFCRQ

[12] = Intrinsic clearance in Sprague-Dawley rat liver microsomes at 1 to 5 uM by HPLC-MS analysis; type: ADME, Microsome; details: read-out: CLH; summary of the method: as §1
Albumin = Albumin (Homo sapiens, UniProt P02768); test: Binding affinity to human serum albumin at 5 uM after 12 mins by HPLC-MS analysis relative to control; type: ADME; details: isolated protein, 0.2 h
Sequence of Albumin (P02768 whole entry): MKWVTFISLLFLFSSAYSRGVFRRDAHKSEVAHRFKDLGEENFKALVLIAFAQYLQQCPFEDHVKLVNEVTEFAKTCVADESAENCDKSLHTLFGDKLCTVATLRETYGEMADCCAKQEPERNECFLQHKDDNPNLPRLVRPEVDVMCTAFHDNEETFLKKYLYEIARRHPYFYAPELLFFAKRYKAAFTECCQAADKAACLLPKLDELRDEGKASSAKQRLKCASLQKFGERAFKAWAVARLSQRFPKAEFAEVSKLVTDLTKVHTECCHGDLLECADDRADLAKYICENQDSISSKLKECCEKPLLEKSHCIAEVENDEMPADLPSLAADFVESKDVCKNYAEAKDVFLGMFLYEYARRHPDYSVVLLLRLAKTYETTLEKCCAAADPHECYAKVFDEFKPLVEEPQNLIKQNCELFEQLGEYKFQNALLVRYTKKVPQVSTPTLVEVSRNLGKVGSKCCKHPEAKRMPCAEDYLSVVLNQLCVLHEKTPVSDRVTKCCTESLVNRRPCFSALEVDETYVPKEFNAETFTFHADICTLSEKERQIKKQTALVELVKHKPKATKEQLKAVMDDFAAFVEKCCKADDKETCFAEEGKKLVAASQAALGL

Mus musculus [13] = test: Antinociceptive activity in CD-1 mouse assessed as reduction of formalin-induced paw licking activity at 100 mg/kg, ip administered 15 mins prior to formalin-challenge measured after 5 to 30 mins; type: functional, organism-based; parameters: dose 100 mg/kg
Summary of the method: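 Formalin injected intradermally in mice. Formalin-induced nociceptive behaviour is scored separately in the early and late phases of the test.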

[14] = target: T3, 5-hydroxytryptamine receptor 1A; test: Partial agonist activity at human 5-HT1A receptor expressed in human HeLa cells assessed as inhibition of forskolin-stimulated cAMP formation after 10 mins by RIA; type: functional, cell-based

SMILES	Ki [1] [µM]	Ki [2] [µM]	Ki [3] [µM]	Ki [4] [µM]	Ki [5] [µM]	other results
O=C1C2CCCN2C(=O)N1CCCCNCCOc1cccc(-c2ccccc2)c1 (configuration not stated)	0.072	–	–	–	–	–
NCCc1c[nH]c2ccc(C(N)=O)cc12	–	0.0018	–	–	–	–
Cc1cccc(OCCNCCCCN2C(=O)C3CCCN3C2=O)c1C (configuration not stated)	0.045	> 1	> 1	0.31	> 1	–
O=C1C2CCCN2C(=O)N1CCCCNCCOc1ccc2ccccc2c1 (configuration not stated)	0.041	> 1	> 1	0.422	> 1	–
O=C1C2CCCN2C(=O)N1CCCCNCCOc1cccc(C(F)(F)F)c1 (configuration not stated)	0.0389	–	–	–	–	–
O=C1C2CCCN2C(=O)N1CCCCNCCOc1ccc(C(F)(F)F)cc1 (configuration not stated)	> 1	–	–	–	–	–
COc1ccc(OCCNCCCCN2C(=O)C3CCCN3C2=O)c2ccccc12 (configuration not stated)	0.027	0.301	> 1	> 1	> 1	–
COc1ccccc1OCCNCCCCN1C(=O)C2CCCN2C1=O.Cl (configuration not stated)	0.0048	> 1	> 1	0.267	> 1	Activity (Mus musculus [6]): Active; minimal effective dose (Mus musculus [7]): 0.625 mg/kg; half-life at up to 5 µM [8]: 3.95 h; CLint scaled at up to 5 µM [9]: 2.6 mL/min/kg; half-life at up to 5 µM [10]: 0.162 h; activity at 0.5 h, 10 µM (CYP2D6): 48%; EC50 [11]: 0.023 µM; CLint scaled at up to 5 µM [12]: 145 mL/min/kg; Activity (Albumin): 25%
Cl.O=C1C2CCCN2C(=O)N1CCCCNCCOc1ccccc1 (configuration not stated)	–	> 1	> 1	> 1	> 1	Activity (Mus musculus [6]): Active; minimal effective dose (Mus musculus [7]): 2.5 mg/kg; half-life at up to 5 µM [8]: 2.52 h; CLint scaled at up to 5 µM [9]: 4.1 mL/min/kg; half-life at up to 5 µM [10]: 0.167 h; activity at 0.5 h, 10 µM (CYP2D6): 24%; CLint scaled at up to 5 µM [12]: 140 mL/min/kg; Activity (Albumin): 38%
O=C1C2CCCN2C(=O)N1CCCCNCCOc1ccccc1Br (configuration not stated)	0.062	–	–	–	–	–
N#Cc1ccc(OCCNCCCCN2C(=O)C3CCCN3C2=O)cc1 (configuration not stated)	> 1	–	–	–	–	–
CCc1cccc(OCCNCCCCN2C(=O)C3CCCN3C2=O)c1 (configuration not stated)	0.03	> 1	> 1	> 1	> 1	–
O=C1C2CCCN2C(=O)N1CCCCNCCOc1cccc2c1CCCC2 (configuration not stated)	0.038	> 1	> 1	0.049	> 1	–
NCC1(CC(=O)O)CCCCC1	–	–	–	–	–	Activity (Mus musculus [13]): Active
N#Cc1cccc(OCCNCCCCN2C(=O)C3CCCN3C2=O)c1 (configuration not stated)	> 1	–	–	–	–	–
O=C1C2CCCN2C(=O)N1CCCCNCCOc1ccccc1-c1ccccc1 (configuration not stated)	0.026	0.101	> 1	> 1	> 1	–

SMILES	Ki [1] [µM]	Ki [2] [µM]	Ki [3] [µM]	Ki [4] [µM]	Ki [5] [µM]	other results
O=C1C2CCCN2C(=O)N1CCCCNCCOc1ccc(Br)cc1 (configuration not stated)	> 1	–	–	–	–	–
COc1ccc(OCCNCCCCN2C(=O)C3CCCN3C2=O)cc1 (configuration not stated)	> 1	–	–	–	–	–
N#Cc1ccccc1OCCNCCCCN1C(=O)C2CCCN2C1=O (configuration not stated)	> 1	–	–	–	–	–
O=C1C2CCCN2C(=O)N1CCCCNCCOc1ccccc1C(F)(F)F (configuration not stated)	0.51	–	–	–	–	–
COc1cc(F)ccc1OCCNCCCCN1C(=O)C2CCCN2C1=O (configuration not stated)	0.0374	> 1	> 1	> 1	> 1	–
O=C1C2CCCN2C(=O)N1CCCCNCCOc1cccc2cccnc12 (configuration not stated)	0.044	0.015	> 1	> 1	> 1	–
Cl.O=C1C2CCCN2C(=O)N1CCCCNCCOc1cccc2ccccc12 (configuration not stated)	–	–	> 1	0.041	> 1	Activity (Mus musculus [6]): Active; minimal effective dose (Mus musculus [7]): 10 mg/kg; half-life at up to 5 µM [8]: 2.05 h; CLint scaled at up to 5 µM [9]: 5.1 mL/min/kg; half-life at up to 5 µM [10]: 0.135 h; activity at 0.5 h, 10 µM (CYP2D6): 6%; EC50 [11]: 0.045 µM; CLint scaled at up to 5 µM [12]: 171 mL/min/kg; Activity (Albumin): 60%
COc1cc(COc2cc(N)c(Cl)cc2C(=O)CCC2CCN(CCNS(C)(=O)=O)CC2)cc(OC)c1	–	–	–	–	0.0039	–
CCc1ccc(OCCNCCCCN2C(=O)C3CCCN3C2=O)cc1 (configuration not stated)	0.742	–	–	–	–	–
O=C1C2CCCN2C(=O)N1CCCCNCCOc1ccc(-c2ccccc2)cc1 (configuration not stated)	> 1	–	–	–	–	–
CCc1ccccc1OCCNCCCCN1C(=O)C2CCCN2C1=O.Cl (configuration not stated)	0.0168	0.185	> 1	0.366	> 1	minimal effective dose (Mus musculus [7]): 10 mg/kg; half-life at up to 5 µM [8]: 2.28 h; CLint scaled at up to 5 µM [9]: 4.6 mL/min/kg; half-life at up to 5 µM [10]: 0.178 h; activity at 0.5 h, 10 µM (CYP2D6): 13%; EC50 [14]: 1.2 µM; CLint scaled at up to 5 µM [12]: 131 mL/min/kg; Activity (Albumin): 55%
COc1ccccc1CNCCCCN1C(=O)C2CCCN2C1=O (configuration not stated)	> 1	–	–	–	–	–
O=C1C2CCCN2C(=O)N1CCCCNCCOc1cccc(Br)c1 (configuration not stated)	0.052	> 1	> 1	0.514	> 1	–
CC(C)c1ccccc1OCCNCCCCN1C(=O)C2CCCN2C1=O (configuration not stated)	0.038	> 1	> 1	0.26	> 1	–
COc1cccc(OCCNCCCCN2C(=O)C3CCCN3C2=O)c1 (configuration not stated)	0.034	> 1	> 1	> 1	> 1	–
